Reference: ChEMBL document CHEMBL3120079, “NF-κB inhibitors from Eurycoma longifolia” (J Nat Prod, 2014)
≈ marks a conversion by molar mass, not a printed value. Calls of active or inactive are those of the source.

Assays:
Homo sapiens [1] = species: Homo sapiens; test: (§1) Inhibition of NF-kappaB activity in TNF-alpha stimulated human HEK-293/NF-kB-luc cells incubated for 30 mins prior to TNF-alpha challenge for 4 hrs by luciferase reporter gene assay
How it was run: (§2)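 HEK293/NF-κB-luc cells were prestained with 2 μM CMFDA for 1 h, reseeded at 4 × 10^4 cells/well overnight in phenol red-free, serum-free DMEM, pretreated 30 min with compound or 0.1% DMSO vehicle, then stimulated with TNF-α 2 ng/mL for 4 h. Lysates were read for firefly luciferase, normalized to CMFDA fluorescence for cell number. Screen at 30 μM; IC50 determined for selected compounds.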

Homo sapiens [2] = species: Homo sapiens; test: Inhibition of NF-kappaB activity in TNF-alpha stimulated human HEK-293/NF-kB-luc cells at 30 uM incubated for 30 mins prior to TNF-alpha challenge for 4 hrs by luciferase reporter gene assay; how it was run: as §2
HEK293 = test: Growth inhibition of TNF-alpha stimulated human HEK-293/NF-kB-luc cells assessed as cell viability at 30 uM incubated for 30 mins prior to TNF-alpha challenge for 4 hrs by CellTracker Green CMFDA staining; format: cell-based; settings: hek293, 4 h
How it was run: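 Cells loaded 1 h with 2 μM CellTracker Green CMFDA in serum-free medium, reseeded at 4 × 10^4 cells/well overnight in phenol red-free, FBS-free DMEM. Pretreated with test compound or vehicle (0.1% DMSO) for 30 min, then TNF-α 2 ng/mL for 4 h. After lysis, CMFDA fluorescence was compared with vehicle-treated cells.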

[3] = as §1; how it was run: as §2
[4] = Toxicity against brine shrimp; format: organism-based; settings: artemia, in vivo; read-out: LD50 (the source's name)
[5] = Acute toxicity in po dosed mouse; format: organism-based; settings: in vivo
[6] = Homo sapiens, HEK293, read-out: IC50

Structure (SMILES)	inhibition (Homo sapiens [1])	inhibition (Homo sapiens [2])	IC50 [3]	IC50 [3, 6] [µM]	Activity (HEK293)	LC50 [4] [mg/L]	LD50 [5] [mg/kg]
O=C(O)c1ccc(O)c(-c2cc(C(=O)O)ccc2O)c1	inactive						
COc1c(O)c2nccc3c4ccccc4n(c1=O)c23 [PICRASIDINE Q]		inactive			Non-toxic		
CC1=CC(=O)[C@]2(C)[C@H]3[C@@H](O)[C@@H]4OC(=O)[C@@H]([C@H]4C)[C@]3(C)C(=O)C[C@@H]12 [LAURYCOLACTONE A]			Not Active		Non-toxic		
CC1=CC(=O)[C@@H](O)[C@]2(C)[C@H]3[C@@H](O)[C@H](O)[C@H](C)[C@]4(O)[C@@H](O)C(=O)O[C@H](C[C@@H]12)[C@]34C		> 50%		1	Non-toxic	324 (≈ 816 µM)	
COc1cc(C)c2c(=O)cc(C[C@H](C)O)oc2c1[C@@H]1O[C@H](CO)[C@@H](O)[C@H](O)[C@H]1OC(=O)/C=C/c1ccc(O)cc1	inactive						
C=C1[C@@H](O)[C@@]2(O)OC[C@]34[C@H]2[C@@]2(C)[C@H](O)C(=O)C=C(C)[C@@H]2C[C@H]3OC(=O)[C@H](O)[C@@]14O [EURYCOMANONE]		> 50%		2.4	Non-toxic	3.5 (≈ 8.57 µM)	50
CC1=CC(=O)[C@@H](O)[C@]2(C)[C@H]3[C@@]4(O)OC[C@@]35[C@@H](C[C@@H]12)OC(=O)[C@H](O)[C@@]5(O)[C@@H](C)[C@H]4O		> 50%		0.7	Non-toxic	10.3 (≈ 25.1 µM)	
CC1=CC(=O)[C@@H](O)[C@@]2(C)[C@H]1[C@@H](O)[C@H]1OC(=O)C3[C@@H](C)[C@H](O)[C@H](O)[C@H]2[C@]31C (stereo partly drawn) [LONGILACTONE]		> 50%		4.7	Non-toxic	145 (≈ 395 µM)	
COc1cc(C=O)ccc1O	inactive						
CC1=CC(=O)[C@@H](O)[C@@]2(C)[C@H]1CC(=O)[C@@]1(C)[C@H]3C(=O)O[C@H]([C@@H]3C)[C@H](O)[C@@H]12 [EURYCOMALACTONE]		> 50%		0.5	Non-toxic		
C[C@H]1[C@H]2OC(=O)[C@@H]1[C@]1(C)C(=O)C=C3[C@H](C)CC(=O)[C@@H](O)[C@]3(C)[C@H]1[C@H]2O		> 50%		18.4	Non-toxic		
CC1=CC(=O)[C@@H](O)[C@]2(C)[C@H]3[C@@H](O)[C@@H]4OC(=O)[C@@H]([C@H]4C)[C@]3(C)[C@H](O)C[C@@H]12		> 50%		1.5	Non-toxic		
C=C1C(=O)O[C@@H]2C3O[C@]3(C)CC/C=C(\C)CC[C@@H]12 (stereo partly drawn)				1.5	Non-toxic		
COc1cc2ccc(=O)oc2c(O)c1OC	inactive				Non-toxic		
COc1cc2ccc(=O)oc2cc1O [SCOPOLETIN]	inactive				Non-toxic		

Second part, led by results:

inhibition (Homo sapiens [1])	inhibition (Homo sapiens [2])	IC50 [3]	IC50 [3, 6] [µM]	Structure (SMILES)	Activity (HEK293)	LC50 [4] [mg/L]	LD50 [5] [mg/kg]
	> 50%		3.8	CC1=C[C@H](O)[C@@H](O)[C@@]2(C)[C@H]1CC(=O)[C@@]1(C)[C@H]3C(=O)O[C@H]([C@@H]3C)[C@H](O)[C@@H]12 [EURYCOLACTONE E]	Non-toxic		
	inactive			O=c1ccc2nccc3c4ccc(O[C@@H]5O[C@H](CO)[C@@H](O)[C@H](O)[C@H]5O)cc4n1c23	Non-toxic		
	> 50%		7.4	COc1ccc2c3ccnc4ccc(=O)n(c2c1)c43	Non-toxic		
	> 50%		3.8	O=c1ccc2nccc3c4ccc(O)cc4n1c23	Non-toxic		
inactive				CC(=O)O[C@@H](CC[C@@H](OC(C)=O)[C@]1(C)CC[C@H]([C@@](C)(O)CCC=C(C)C)O1)[C@@]1(C)CC[C@H]([C@@](C)(O)CCC=C(C)C)O1	Non-toxic		
inactive				COc1cc(C(=O)O)cc(OC)c1O			
	> 50%		29.3	COC(=O)c1nccc2c1[nH]c1ccccc12	Non-toxic		
	> 50%		19.5	COc1cc2c3ccnc4ccc(=O)n(c2cc1OC)c43.Cl	Non-toxic		
	> 50%		23.3	COc1ccc(-c2oc3c(OC)c(OC)c(OC)c(OC)c3c(=O)c2OC)cc1OC [3,5,6,7,8,3',4'-HEPTAMETHOXYFLAVONE]	Non-toxic		
		Not Active		CC1=CC(=O)[C@@]2(C)C1=CC(=O)[C@]1(C)[C@@H]2[C@@H](O)[C@@H]2OC(=O)[C@H]1[C@H]2C [LAURYCOLACTONE B]	Non-toxic		
	> 50%		6.2	CC1=CC(=O)[C@@H](O)[C@@]2(C)C1=CC(=O)[C@]1(C)[C@@H]2[C@@H](O)[C@@H]2OC(=O)[C@H]1[C@H]2C	Non-toxic		
inactive				COc1cc(C(=O)O)ccc1O			
	> 50%		1.9	CC1=CC(=O)[C@@H](O)[C@]2(C)[C@H]3C(=O)[C@H](O)[C@H](C)[C@@H]4CC(=O)O[C@H](C[C@@H]12)[C@]34C	Non-toxic		
inactive				C[C@@H]1CC[C@]2(C(=O)O[C@@H]3O[C@H](CO)[C@@H](O)[C@H](O)[C@H]3O)CC[C@]3(C)C(=CC[C@@H]4[C@@]5(C)CC[C@H](O)[C@@](C)(CO)[C@@H]5CC[C@]43C)[C@@H]2[C@]1(C)O [PEDUNCULOSIDE]	Non-toxic		
